# Measured values pooled from the literature.
# Lines come from different studies, so protocols differ.
# CDK6 with cyclin D3: Cyclin-dependent kinase 6, with cyclin D3 (CDK6, Homo sapiens, UniProt Q00534)
# CDK6: Cyclin-dependent kinase 6 (CDK6, Homo sapiens, UniProt Q00534)
# CDK6 with cyclin D1: Cyclin-dependent kinase 6, with cyclin D1 (CDK6, Homo sapiens, UniProt Q00534)
SMILES,target,assay,conditions,measurement,value
O=C(Nc1cnn(-c2csc(C(=O)NC3COC3)c2)c1)Nc1ccccc1Cl,CDK6 with cyclin D3,"enzyme activity, inhibitor",5 µM,remaining activity,114%
Cc1ccc(NC(=O)c2ccc(C)c(C(F)(F)F)c2)cc1C#Cc1nn(C2CCC(O)CC2)c2ncnc(N)c12 (centres unmarked),CDK6 with cyclin D3,cell-free assay,10 µM,remaining signal,120%
Cn1cnc(Br)c1C1=CN(c2ncnc3[nH]cnc23)CCS1,CDK6,"enzyme activity, inhibitor, radiometric",2 µM,inhibition,40.4%
CC(C)(O)[C@H]1CC[C@H](Nc2ccc3ncc(-c4cccc(C(F)(F)F)c4)n3n2)CC1,CDK6 with cyclin D1,"enzyme activity, inhibitor",1 µM,remaining activity,101%
CC(C)(C)c1nc2c(s1)c1nc(N)ncc1c1ccc(NS(=O)(=O)c3c(F)cccc3F)c(F)c12,CDK6 with cyclin D1,"enzyme activity, inhibitor, radiometric",1 µM,remaining activity,113%
O=C1Nc2ccc(Cl)cc2C1=Cc1cc(Cl)c(O)c(Cl)c1,CDK6 with cyclin D1,cell-free assay,0.5 µM,remaining signal,97%
CCN(CC)CCNC(=O)c1c(C)[nH]c(/C=C2\C(=O)Nc3ccc(F)cc32)c1C,CDK6 with cyclin D3,"enzyme activity, inhibitor",0.3 µM,inhibition,13%
N#CCCc1ccc2c(c1)-c1[nH]c3ccc([N+](=O)[O-])cc3c1CC(=O)N2,CDK6 with cyclin D3,cell-free assay,0.5 µM,remaining signal,26%
CN1CC(Oc2cnc(C#N)cc2-c2ccn3nc(NC(=O)C4CC4)cc3c2)C1,CDK6 with cyclin D3,"enzyme activity, inhibitor",1 µM,inhibition,-8%
Cc1ccc(Nc2nccc(N(C)c3ccc4c(C)n(C)nc4c3)n2)cc1S(N)(=O)=O,CDK6 with cyclin D3,"enzyme activity, inhibitor",10 µM,inhibition,38%
Nc1nc(Nc2ccc(S(N)(=O)=O)cc2)sc1C(=O)c1ccccc1[N+](=O)[O-],CDK6,"enzyme activity, inhibitor",0.1 µM,inhibition,85%
CCN(CC)c1ccc(C2=NNC(=O)CC2C)cc1[N+](=O)[O-] (centres unmarked),CDK6 with cyclin D3,"enzyme activity, inhibitor",10 µM,remaining activity,90%
O=C1NC(=O)c2cc(Nc3ccc(F)cc3)c(Nc3ccc(F)cc3)cc21,CDK6 with cyclin D1,cell-free assay,0.5 µM,remaining signal,99%
O=C(Nc1cnn(-c2csc(C(=O)NC3COC3)c2)c1)Nc1c(F)cccc1Cl,CDK6 with cyclin D3,"enzyme activity, inhibitor",5 µM,remaining activity,92.6%
CNC(=O)c1cc(Oc2ccc(NC(=O)Nc3ccc(Cl)c(C(F)(F)F)c3)cc2)ccn1,CDK6 with cyclin D3,"enzyme activity, inhibitor",0.3 µM,inhibition,-11%
CCCOc1ccc(OC)c(F)c1C(=O)c1ccc(C(=O)N[C@@H]2CNC[C@H]2NC(=O)c2ccc3[nH]ncc3c2)cc1,CDK6 with cyclin D3,"enzyme activity, inhibitor",10 µM,remaining activity,83%
CC(C)(C)c1nc(-c2cccc(NS(=O)(=O)c3c(F)cccc3F)c2F)c(-c2ccnc(N)n2)s1,CDK6 with cyclin D3,"enzyme activity, inhibitor, radiometric",1 µM,remaining activity,74%
